Experimental data taken from ChEMBL document CHEMBL1154802, “Antiestrogenic constituents of the Thai medicinal plants Capparis flavicans and Vitex glabrata” (2009).
Activity calls are given as the source filed them. The rule behind the calls is not given here.

Assays:
MCF7 [1] = assay: Antiestrogenic activity in human MCF7 cells assessed as drug level causing inhibition of 100 pM E2-enhanced cell proliferation to level equivalent to 1 pM E2 after 96 hrs by alamar blue assay; type: functional
Procedure, shortened: (§1)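 Cells seeded at 1 × 10^4 per well in phenol red-free RPMI with 5% DCC-treated FBS. E2 was added from a 20 nM solution to give 100 pM and preincubated 1 h at 37 °C, 5% CO2. Compounds were then added at 0.1, 1, 10 and 100 µM for 96 h, with serially diluted tamoxifen as positive control. Antagonism was judged from cell populations. iEqE values were obtained by linear regression over four concentrations.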

MCF7 [2] = assay: Stimulation of human MCF7 cell proliferation up to 100 uM after 96 hrs by alamar blue assay relative to estradiol; type: functional, cell-based
Procedure, shortened: (§2)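 Compounds were given alone at 0.1, 1, 10 and 100 µM, and stimulation of proliferation was compared with estradiol at 1–100 pM. Cell proliferation assay as in an earlier report.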

MCF7 [3] = assay: Antiestrogenic activity in human MCF7 cells assessed as drug level causing inhibition of 100 pM E2-enhanced cell proliferation to level equivalent to 10 pM E2 after 96 hrs by alamar blue assay; type: functional; procedure, shortened: as §1
T47D [4] = assay: Antiestrogenic activity in human T47D cells assessed as inhibition of E2-enhanced cell proliferation at 0.1 to 100 uM after 96 hrs by alamar blue assay; type: functional; procedure, shortened: as §1
T47D [5] = assay: Antiestrogenic activity in human T47D cells assessed as drug level causing inhibition of 100 pM E2-enhanced cell proliferation to level equivalent to 50 pM E2 after 96 hrs by alamar blue assay; type: functional; procedure, shortened: as §1
T47D [6] = assay: Stimulation of human T47D cell proliferation up to 100 uM after 96 hrs by alamar blue assay relative to estradiol; type: functional, cell-based; procedure, shortened: as §2
T47D [7] = assay: Antiestrogenic activity in human T47D cells assessed as drug level causing inhibition of 100 pM E2-enhanced cell proliferation to level equivalent to 1 pM E2 after 96 hrs by alamar blue assay; type: functional; procedure, shortened: as §1
MCF7 [8] = assay: Antiestrogenic activity in human MCF7 cells assessed as drug level causing inhibition of 100 pM E2-enhanced cell proliferation to level equivalent to 50 pM E2 after 96 hrs by alamar blue assay; type: functional; procedure, shortened: as §1
T47D [9] = assay: Antiestrogenic activity in human T47D cells assessed as drug level causing inhibition of 100 pM E2-enhanced cell proliferation to level equivalent to 10 pM E2 after 96 hrs by alamar blue assay; type: functional; procedure, shortened: as §1
MCF7 [10] = assay: Antiestrogenic activity in human MCF7 cells assessed as inhibition of E2-enhanced cell proliferation at 0.1 to 100 uM after 96 hrs by alamar blue assay; type: functional; procedure, shortened: as §1

With `COc1cc(/C=C/CO)ccc1O[C@@H]1O[C@H](COC(=O)/C=C/c2ccc(O)c(O)c2)[C@@H](O)[C@H](O)[C@H]1O` [KHAINAOSIDE C] the Activity (MCF7 [1]) was 5 µM, the Activity (MCF7 [2]) was “inactive” and the Activity (MCF7 [3]) was 4 µM. For the same compound, the “inhibition (INH)” value (T47D [4]) was over 90%, the Activity (T47D [5]) was under 0.1 µM and the Activity (T47D [6]) was “inactive”. For the same compound, the Activity (T47D [7]) was over 100 µM, the Activity (MCF7 [8]) was 4 µM and the Activity (T47D [9]) was under 0.1 µM.
With `COc1cc([C@H]2OC[C@H]3[C@@H]2CO[C@@H]3c2cc(OC)c(O[C@@H]3O[C@H](CO)[C@@H](O)[C@H](O)[C@H]3O)c(OC)c2)ccc1O` the Activity (MCF7 [1]) was over 100 µM, the Activity (MCF7 [2]) was “inactive” and the Activity (MCF7 [3]) was under 0.1 µM. For the same compound, the “inhibition (INH)” value (MCF7 [10]) was over 90%, the Activity (T47D [5]) was under 0.1 µM and the Activity (T47D [6]) was “inactive”. The Activity (T47D [7]) was over 100 µM, the Activity (MCF7 [8]) was under 0.1 µM and the Activity (T47D [9]) was 2 µM.
In the case of `COc1cc([C@H]2OC[C@H]3[C@@H]2CO[C@@H]3c2cc(OC)c(O)c(OC)c2)ccc1O[C@@H]1O[C@H](CO)[C@@H](O)[C@H](O)[C@H]1O` [ISOEUCOMMIN A], the Activity (MCF7 [1]) is reported as under 0.1 µM, the Activity (MCF7 [2]) is reported as “inactive” and the Activity (MCF7 [3]) is reported as under 0.1 µM. The “inhibition (INH)” value (T47D [4]) was over 90%, the Activity (T47D [5]) was under 0.1 µM and the Activity (T47D [6]) was “inactive”. For the same compound, the Activity (T47D [7]) was over 100 µM, the Activity (MCF7 [8]) was under 0.1 µM and the Activity (T47D [9]) was under 0.1 µM.
For `COc1cc([C@H](O[C@@H]2O[C@H](CO)[C@@H](O)[C@H](O)[C@H]2O)[C@@H](CO)Oc2c(OC)cc(/C=C/CO)cc2OC)ccc1O`, the Activity (MCF7 [1]) was over 100 µM, the Activity (MCF7 [2]) was “inactive” and the Activity (MCF7 [3]) was 6 µM. The “inhibition (INH)” value (T47D [4]) was over 50%, the Activity (T47D [5]) was under 0.1 µM and the Activity (T47D [6]) was “inactive”. It also gave an Activity (T47D [7]) of over 100 µM, an Activity (MCF7 [8]) of under 0.1 µM and an Activity (T47D [9]) of over 100 µM.
In the case of `COc1cc(O[C@@H]2O[C@H](CO)[C@@H](O)[C@H](O)[C@H]2O)cc(OC)c1O` [KOABURASIDE], the Activity (MCF7 [1]) is reported as over 100 µM, the Activity (MCF7 [2]) is reported as “inactive” and the Activity (MCF7 [3]) is reported as under 0.1 µM. For the same compound, the “inhibition (INH)” value (MCF7 [10]) was over 90%, the Activity (T47D [5]) was 2 µM and the Activity (T47D [6]) was “inactive”. For the same compound, the Activity (T47D [7]) was 70 µM, the Activity (MCF7 [8]) was under 0.1 µM and the Activity (T47D [9]) was 37 µM.
With `COc1cc(O)ccc1O[C@@H]1O[C@H](CO[C@@H]2OC[C@@H](O)[C@H](O)[C@H]2O)[C@@H](O)[C@H](O)[C@H]1O` [CAPPAROSIDE A] the Activity (MCF7 [1]) was over 100 µM, the Activity (MCF7 [2]) was “inactive” and the Activity (MCF7 [3]) was 0.3 µM. The “inhibition (INH)” value (T47D [4]) was over 50%, the Activity (T47D [5]) was under 0.1 µM and the Activity (T47D [6]) was “inactive”. For the same compound, the Activity (T47D [7]) was over 100 µM, the Activity (MCF7 [8]) was under 0.1 µM and the Activity (T47D [9]) was over 100 µM.
In the case of `COc1cc([C@H]2OC[C@H]3[C@@H]2CO[C@@H]3c2cc(OC)c(O[C@@H]3O[C@H](CO)[C@@H](O)[C@H](O)[C@H]3O)c(OC)c2)cc(OC)c1O`, the Activity (MCF7 [1]) is reported as under 0.1 µM, the Activity (MCF7 [2]) is reported as “inactive” and the Activity (MCF7 [3]) is reported as under 0.1 µM. For the same compound, the Activity (T47D [5]) was under 0.1 µM, the Activity (T47D [6]) was “inactive” and the Activity (T47D [7]) was over 100 µM. The Activity (MCF7 [8]) was under 0.1 µM and the Activity (T47D [9]) was 19 µM.
For `CCCc1ccc(O[C@@H]2O[C@H](CO)[C@@H](O)[C@H](O)[C@H]2O)c(OC)c1`, the Activity (MCF7 [1]) was 0.4 µM, the Activity (MCF7 [2]) was “inactive” and the Activity (MCF7 [3]) was under 0.1 µM. For the same compound, the “inhibition (INH)” value (T47D [4]) was over 50%, the Activity (T47D [5]) was under 0.1 µM and the Activity (T47D [6]) was “inactive”. For the same compound, the Activity (T47D [7]) was over 100 µM, the Activity (MCF7 [8]) was under 0.1 µM and the Activity (T47D [9]) was over 100 µM.
With `O=c1cc(-c2ccc(O)cc2)oc2cc(O[C@@H]3O[C@H](CO)[C@@H](O)[C@H](O)[C@H]3O)cc(O)c12` [APIGETRIN] the Activity (MCF7 [1]) was over 100 µM, the Activity (MCF7 [2]) was “inactive” and the Activity (MCF7 [3]) was under 0.1 µM. The “inhibition (INH)” value (MCF7 [10]) was over 90%, the Activity (T47D [5]) was under 0.1 µM and the Activity (T47D [6]) was “inactive”. For the same compound, the Activity (T47D [7]) was 2 µM, the Activity (MCF7 [8]) was under 0.1 µM and the Activity (T47D [9]) was under 0.1 µM.
With `COc1cc(/C=C/C(=O)O[C@H]2C[C@@H]3C(C(=O)O)=CO[C@@H](O[C@@H]4O[C@H](CO)[C@@H](O)[C@H](O)[C@H]4O)[C@@H]3[C@@H]2C)ccc1O` [KHAINAOSIDE B] the Activity (MCF7 [1]) was over 100 µM, the Activity (MCF7 [2]) was “inactive” and the Activity (MCF7 [3]) was under 0.1 µM. For the same compound, the “inhibition (INH)” value (T47D [4]) was over 90%, the “inhibition (INH)” value (MCF7 [10]) was over 90% and the Activity (T47D [5]) was under 0.1 µM. For the same compound, the Activity (T47D [6]) was “inactive”, the Activity (T47D [7]) was over 100 µM and the Activity (MCF7 [8]) was under 0.1 µM. For the same compound, the Activity (T47D [9]) was under 0.1 µM.
In the case of `Nc1ncnc2c1ncn2[C@@H]1O[C@H](CO)[C@@H](O)[C@H]1O` [ADENOSINE], the Activity (MCF7 [1]) is reported as over 100 µM, the Activity (MCF7 [2]) is reported as “inactive” and the Activity (MCF7 [3]) is reported as under 0.1 µM. The “inhibition (INH)” value (MCF7 [10]) was over 90%, the Activity (T47D [5]) was 2 µM and the Activity (T47D [6]) was “inactive”. The Activity (T47D [7]) was over 100 µM, the Activity (MCF7 [8]) was under 0.1 µM and the Activity (T47D [9]) was 69 µM.
`COc1cc([C@H]2OC[C@H]3[C@@H]2CO[C@@H]3c2cc(OC)c(O)c(OC)c2)cc(OC)c1O` [SYRINGARESINOL] was tested, and the Activity (MCF7 [1]) was 5 µM, the Activity (MCF7 [2]) was “inactive” and the Activity (MCF7 [3]) was 4 µM. The Activity (T47D [5]) was under 0.1 µM, the Activity (T47D [6]) was “inactive” and the Activity (T47D [7]) was 7 µM. It also gave an Activity (MCF7 [8]) of 2 µM and an Activity (T47D [9]) of 1 µM.
`COc1cc([C@H]2OC[C@H]3[C@@H]2CO[C@@H]3c2ccc(O[C@@H]3O[C@H](CO)[C@@H](O)[C@H](O)[C@H]3O)c(OC)c2)ccc1O` was tested, and the Activity (MCF7 [1]) was under 0.1 µM, the Activity (MCF7 [2]) was “inactive” and the Activity (MCF7 [3]) was under 0.1 µM. The “inhibition (INH)” value (T47D [4]) was over 90%, the Activity (T47D [5]) was under 0.1 µM and the Activity (T47D [6]) was “inactive”. It also gave an Activity (T47D [7]) of over 100 µM, an Activity (MCF7 [8]) of under 0.1 µM and an Activity (T47D [9]) of under 0.1 µM.
